High-throughput results from PubChem BioAssay.
Compounds with a hit are over-represented: about 3.3% of the library has one in this group of screens.
SIAE primary – inhibitors of human sialic acid acetylesterase SIAE; Q9HAT2; SIAE FP-Rh probe binding, fluorescence polarization; inhibition, % at 9.66 µM; actives 0.69% (n = 370,000); AID 1053197;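 active = inhibition above a cutoff: mean of compounds within the control limits plus 3 SD of those, cut at about 17% in these data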
rCAG binder – binds r(CAG) RNA repeats. actives 1.3% (n = 370,000). r(CAG) RNA repeat, TO-PRO-1 dye displacement fluorescence. AID 651821. inhibition, % at 3 µM;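 active = inhibition above the plate cutoff, the mean of all test compounds on that plate plus 3 SD, cut at about 35% in these data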;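 also: higher means more dye released from RNA so lower well fluorescence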
PRMT1 FP inh – inhibitors of human PRMT1; actives 1.3% (n = 370,000); Q99873; recombinant PRMT1, activity-based probe fluorescence polarization; inhibition, % at 2.79 µM;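 active = inhibition above about 21% made by adding two undisclosed values, limit read from the data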
Target sequence (Q99873 whole entry, looked up): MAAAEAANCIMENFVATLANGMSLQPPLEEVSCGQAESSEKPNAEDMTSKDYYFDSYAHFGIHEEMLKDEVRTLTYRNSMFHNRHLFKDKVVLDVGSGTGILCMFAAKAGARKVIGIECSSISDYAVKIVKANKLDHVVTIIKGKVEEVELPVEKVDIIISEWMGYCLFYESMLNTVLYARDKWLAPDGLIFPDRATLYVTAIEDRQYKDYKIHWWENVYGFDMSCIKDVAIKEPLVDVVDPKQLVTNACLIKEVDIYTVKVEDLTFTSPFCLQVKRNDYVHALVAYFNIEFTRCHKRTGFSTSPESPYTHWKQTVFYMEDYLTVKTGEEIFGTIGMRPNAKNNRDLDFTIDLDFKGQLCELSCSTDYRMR
TCR-CD3 inh – inhibitors of human TCR-CD3 interaction. TAMRA-labeled TCR probe fluorescence, biochemical. inhibition, % at 9.4 µM. actives 0.37% (n = 360,000); in the data active = inhibition above about 19%;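 also: recombinant mutant TCR 2C K166C tagged with TAMRA read by polarization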
mABHD4 FP – inhibitors of mouse ABHD4 | purified mABHD4, FP-Rh probe fluorescence polarization | Q8VD66 | actives 0.54% (n = 370,000) | inhibition, % at 8.92 µM;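 active = inhibition exceeding the mean over every tested compound plus 3 SD, cut at about 30% in these data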
Target sequence (Q8VD66 whole entry, looked up): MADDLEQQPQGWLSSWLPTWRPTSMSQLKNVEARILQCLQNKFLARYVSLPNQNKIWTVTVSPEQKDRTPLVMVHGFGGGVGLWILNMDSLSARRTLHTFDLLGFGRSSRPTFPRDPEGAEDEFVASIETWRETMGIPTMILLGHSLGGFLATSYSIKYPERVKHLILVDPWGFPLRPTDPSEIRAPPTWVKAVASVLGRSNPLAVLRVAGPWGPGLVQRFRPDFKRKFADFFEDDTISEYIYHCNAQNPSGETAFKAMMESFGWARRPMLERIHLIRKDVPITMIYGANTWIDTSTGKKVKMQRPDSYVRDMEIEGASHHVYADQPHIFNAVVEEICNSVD
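assay system = mABHD4 protein | compound dosing = single nominal dose of 8.92 µM, 0.89% DMSO final | read-out basis = percent inhibition of probe binding, normalized to plate controls | schedule = Enzyme–compound pre-incubation 45 min, then probe 60 min, both 25 °C | detection = fluorescence polarization, excitation 525 nm, emission 598 nm, BODIPY TMR filters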
rCAG bind conf – r(CAG) RNA repeat binding, confirmation. actives 70% (n = 4,300). TO-PRO-1 dye displacement fluorescence. shares compounds with rCAG binder. inhibition, % at 3 µM;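 active = inhibition above a per-plate cutoff, the mean inhibition of sample wells plus 3 SD, cut at about 35% in these data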;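 also: loss of TO-PRO-1 fluorescence as compound displaces dye from 1x1 AA loop RNA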
DNA CAG counter – disrupts DNA CAG TO-PRO-1 complex, flagging rCAG hits; shares compounds with rCAG binder; d(CAG) DNA oligo TO-PRO-1 dye displacement, fluorescence; inhibition, % at 3 µM; actives 94% (n = 4,300); AID 652068;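 active = inhibition above its plate's cutoff, the mean test-well inhibition plus 3 SD, cut at about 4.8% in these data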;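 also: hits displace the dye from DNA and so lower well fluorescence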
Each line names hits and unclear results; the compound was inactive in the other large screens (follow-up assays come after a bar, where shown).

O=S(=O)(Nn1c(O)c(C=C2N=c3ccccc3=N2)sc1=S)c1ccccc1	rCAG binder 89 | rCAG bind conf 72 | DNA CAG counter 37
Cc1ccc(OCc2nnc(SCC(=O)Nc3ccc(OCc4ccccc4)cc3)n2-c2ccc(Cl)cc2)cc1	none (no result: TCR-CD3 inh)
CCOC(=O)c1c(NS(C)(=O)=O)sc2c1CCC(C)C2 (stereo unspecified)	rCAG binder 48 | rCAG bind conf inactive | DNA CAG counter 8.0
COc1cc2c(c(OC)c1)[C@H](/C=C/c1ccccc1)[C@@H]([C@H](O)CO)OC2	none (no result: TCR-CD3 inh)
O=C(c1ccc(CNS(=O)(=O)c2cccc(Cl)c2)cc1)N1CCCCC1	none
Cc1ccc(C(=O)Nn2cnc3scc(-c4cccs4)c3c2=O)c(O)c1	rCAG binder 40 | rCAG bind conf inactive | DNA CAG counter 8.7
Cc1cccc(NC(=O)NN(C(=O)c2ccccc2Cl)C(C)(C)C)c1	none (no result: TCR-CD3 inh)
Cc1ccc(F)cc1NC(=O)c1ccc(NS(=O)(=O)c2ccc(Br)s2)cc1	rCAG binder 41 | rCAG bind conf 38 | DNA CAG counter 11
O=C(Nc1ccc(Oc2ccccc2)cc1)C1CCCN1S(=O)(=O)c1cccc2cccnc12 (stereo unspecified)	none (no result: TCR-CD3 inh)
O=C1c2ccccc2C(c2nnnn2-c2ccc3c(c2)OCCO3)N1Cc1cccc(F)c1 (stereo unspecified)	none
O=C(NCC(c1cccs1)N1CCOCC1)c1ccccc1NS(=O)(=O)c1ccc(Br)cc1 (stereo unspecified)	rCAG binder 49.0 | rCAG bind conf 46.5 | DNA CAG counter 14.7
Cc1ccc(S(=O)(=O)N2[C@@H](c3ccccc3F)C(C(=O)O)=CC[C@H]2c2ccc3c(c2)OCO3)cc1	rCAG binder 46 | rCAG bind conf 41 | DNA CAG counter 10
NS(=O)(=O)c1ccc(NCc2c(F)cccc2Cl)cc1	none
Cc1ccc(S(=O)(=O)Nc2cc(C)cc(CCNC=O)c2C)cc1	none
COc1ccc(-n2c(O)c(/C=N/NS(=O)(=O)c3ccc(C)c([N+](=O)[O-])c3)c3ccccc3c2=O)cc1OC	rCAG binder 37.4 | rCAG bind conf 56.6 | DNA CAG counter 25.5
COc1ccc(/C=C2\C(=O)NC(=S)N2C(=O)c2ccc(C)cc2)cc1	rCAG binder 58 | rCAG bind conf 76 | DNA CAG counter 35
COc1ccc(NC(=O)CC2Nc3cccc4cccc(c34)NC2=O)cc1 (stereo unspecified)	none
Cc1ccc(-c2cc(-c3nnc(SCC(=O)N4CCOCC4)n3N)[nH]n2)cc1	none (no result: TCR-CD3 inh)
NC(c1csc(NC(=O)Nc2ccccc2)n1)C1CCCCC1 (stereo unspecified)	rCAG binder 41.7 | rCAG bind conf inactive | DNA CAG counter 4.8
CCCCc1cc(=O)oc2c(C)c(OCC(=O)N3CCC(C(=O)O)(c4ccccc4)CC3)ccc12	rCAG binder 39.8 | rCAG bind conf 51.8 | DNA CAG counter 12.9
C=CCNC(=O)c1onc(CSc2ccc(C(C)C)cc2)c1C(=O)O	rCAG binder 37.8 | rCAG bind conf inactive | DNA CAG counter inactive
CCOC(=O)c1c(NC(=O)C2C3C=CC(C3)C2C(=O)O)sc2c1CC(C)CC2 (stereo unspecified)	rCAG binder 48 | rCAG bind conf 54 | DNA CAG counter 14
O=C(O)c1ccc(NS(=O)(=O)c2ccc(N3CCCC3)c([N+](=O)[O-])c2)cc1	none
c1ccc(-c2sc3ccccc3c2-c2ccc(OCCN3CCCCC3)cc2)cc1	none
O=C(NC(Cc1ccccc1)C(=O)O)/C(=C/c1cccc([N+](=O)[O-])c1)NC(=O)c1cccc(Br)c1 (stereo unspecified)	rCAG binder 48.1 | rCAG bind conf 50.7 | DNA CAG counter 15.7
CC1(C(=O)NS(=O)(=O)c2cccc(F)c2)CCN1C(=O)C1CCCCC1 (stereo unspecified)	none
Cc1ccc(S(=O)(=O)N2[C@@H](c3ccc(F)cc3)C(C(=O)O)=CC[C@H]2c2ccc3c(c2)OCO3)cc1	rCAG binder 53 | rCAG bind conf 51 | DNA CAG counter 17
CCCSc1ccc([C@H]2N[C@@](C)(C(=O)OC)[C@H]3C(=O)N(CC)C(=O)[C@@H]23)cc1	none
O=C(Nc1ccc(OC(F)(F)F)cc1)Nc1c(-c2ccccc2)nc2ncccn12	none (no result: TCR-CD3 inh)
O=C(COc1ccccc1F)Nc1cc(S(=O)(=O)Nc2cccc(Cl)c2)ccc1O	rCAG binder 64 | rCAG bind conf 56 | DNA CAG counter 22
O=C(NCC(c1cccs1)N1CCOCC1)c1ccccc1NS(=O)(=O)c1ccc(Cl)cc1 (stereo unspecified)	rCAG binder 50.4 | rCAG bind conf 61.1 | DNA CAG counter 22.6
CN(C(=O)CSc1nc(-c2ccc(C(C)(C)C)cc2)c(C#N)c(=O)[nH]1)C1CCCCC1	rCAG binder 70 | rCAG bind conf 84 | DNA CAG counter 50
Cc1onc(-c2ccccc2)c1C(=O)NC(=S)Nc1sc2c(c1C#N)CCC(C)C2 (stereo unspecified)	rCAG binder 42 | rCAG bind conf inactive | DNA CAG counter 15
Cc1cccc(NC(=O)C(C)OC(=O)CNC(=O)C2CCCCC2)c1 (stereo unspecified)	none
O=C1C(Cl)=C(N2CCCCC2)C(=O)N1c1ccccc1Cl	none
CCn1c(=O)c(C(=O)NNS(=O)(=O)c2ccc(NC(=O)OC)cc2)c(O)c2ccccc21	none
Cc1ccc([C@@H]2CC=C(C(=O)O)[C@H](c3ccccc3F)N2S(=O)(=O)c2ccc(C)cc2)cc1	rCAG binder 61 | rCAG bind conf 55 | DNA CAG counter 21
CCOC(=O)[C@]12CCCC3=C1N(CCC3)C(=O)[C@@H](CC(=O)N1CCCCC1)C2	none (no result: TCR-CD3 inh)
COC(=O)c1cc(NS(=O)(=O)c2ccc(N3CCCCCC3)c([N+](=O)[O-])c2)cc(C(=O)OC)c1	rCAG binder 39 | rCAG bind conf 60 | DNA CAG counter 20
C=CCNC(=O)c1onc(CSc2cccc3ccccc23)c1C(=O)O	rCAG binder 40.4 | rCAG bind conf inactive | DNA CAG counter 5.2
O=C(NC(=S)NNC(=O)c1cnccn1)c1ccc(F)cc1	none
CCOc1cccc(CN2CCN(CCCc3ccccc3)C(CCO)C2)c1O (stereo unspecified)	none
CCc1cc2ccccc2nc1SCC(=O)Nc1cc(OC)c(OC)cc1C(=O)O	rCAG binder 52.8 | rCAG bind conf 45.3 | DNA CAG counter 12.8
O=C(c1ccc(Cl)cc1)[C@@H]1[C@@H]2C(=O)N(c3ccc(Cl)cc3)C(=O)[C@@H]2C2c3ccccc3C=NN21 (stereo partly specified)	none
O=C(Cn1nnc(-c2cc(C(F)(F)F)cc(C(F)(F)F)c2)n1)NNC(=S)Nc1ccc(Cl)cc1	rCAG binder 66.0 | rCAG bind conf 52.9 | DNA CAG counter 20.9
